{"source": "ChEMBL document CHEMBL2396604", "about": "“Synthesis and structure activity relationship of tetrahydroisoquinoline-based potentiators of GluN2C and GluN2D containing N-methyl-D-aspartate receptors” (J Med Chem, 2013)", "format_in_all_cases": "cell-based", "key": {"[1]": {"target": "Glutamate receptor ionotropic, kainate 2 (Rattus norvegicus) (UniProt P42260)", "sequence (P42260 whole entry)": "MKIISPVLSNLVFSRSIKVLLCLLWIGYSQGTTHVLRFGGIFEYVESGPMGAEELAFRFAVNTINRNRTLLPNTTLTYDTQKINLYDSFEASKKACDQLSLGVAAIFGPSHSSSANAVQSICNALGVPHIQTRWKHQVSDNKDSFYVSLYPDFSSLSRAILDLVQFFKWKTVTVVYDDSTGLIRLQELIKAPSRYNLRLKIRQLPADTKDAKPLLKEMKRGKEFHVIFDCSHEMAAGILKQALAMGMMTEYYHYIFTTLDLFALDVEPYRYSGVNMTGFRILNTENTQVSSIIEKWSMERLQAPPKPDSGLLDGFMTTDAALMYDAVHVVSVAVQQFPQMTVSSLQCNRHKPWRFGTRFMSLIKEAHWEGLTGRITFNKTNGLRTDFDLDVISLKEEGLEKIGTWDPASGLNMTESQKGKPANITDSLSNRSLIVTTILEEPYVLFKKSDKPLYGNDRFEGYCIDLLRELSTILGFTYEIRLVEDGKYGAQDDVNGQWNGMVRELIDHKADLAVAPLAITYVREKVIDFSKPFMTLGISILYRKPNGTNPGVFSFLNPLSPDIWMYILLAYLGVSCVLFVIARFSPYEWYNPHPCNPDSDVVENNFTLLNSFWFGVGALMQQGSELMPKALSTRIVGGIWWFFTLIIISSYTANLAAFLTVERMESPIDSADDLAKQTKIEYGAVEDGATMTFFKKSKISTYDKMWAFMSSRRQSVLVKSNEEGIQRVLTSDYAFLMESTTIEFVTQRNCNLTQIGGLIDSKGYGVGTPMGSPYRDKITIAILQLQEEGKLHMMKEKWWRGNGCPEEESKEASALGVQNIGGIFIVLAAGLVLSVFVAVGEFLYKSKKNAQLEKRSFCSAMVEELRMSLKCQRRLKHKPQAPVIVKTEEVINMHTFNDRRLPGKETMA", "test": "Activity at rat recombinant GluK2 receptor expressed in Xenopus oocytes assessed as effect on glutamate-induced response by two-electrode voltage clamp technique", "conditions": "Oocyte", "outline": "(§1)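 Oocytes injected with 1–5 ng cRNA, kept in Barth's solution at 15°C for 2–5 days. Clamped at -40 mV in 90 NaCl, 1.0 KCl, 0.5 BaCl₂, 0.005 EDTA, 10 HEPES (mM), pH 7.4, 23°C. Receptors activated by 100 µM glutamate with compound co-applied. GluK2 oocytes pretreated with 10 µM concanavalin A for 10 min. DMSO 0.05–0.5% final.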"}, "[2]": {"test_system": "BHK", "test": "Activity at GluN1/GluN2C receptor in hamster BHK cells assessed as effect on NMDA-induced response up to 6 hrs by Fluo-4 dye-based fluorescence assay", "conditions": "Mesocricetus auratus"}, "[3]": {"target": "Ionotropic glutamate receptor NMDA 1/2D (Rattus norvegicus) (UniProt P35439+Q62645)", "test": "Activity at rat recombinant GluN1/GluN2D receptor expressed in Xenopus oocytes assessed as potentiation of 0.3 uM glycine/0.1 uM glutamate-induced activation at 10 uM by two-electrode voltage clamp technique relative to control", "conditions": "Oocyte"}, "[4]": {"test_system": "BHK", "test": "Activity at GluN1/GluN2C receptor in hamster BHK cells assessed as effect on NMDA-induced response after 24 hrs by Fluo-4 dye-based fluorescence assay", "conditions": "Mesocricetus auratus"}, "[5]": {"target": "Glutamate receptor 1 (Rattus norvegicus) (UniProt P19490)", "sequence (P19490 whole entry)": "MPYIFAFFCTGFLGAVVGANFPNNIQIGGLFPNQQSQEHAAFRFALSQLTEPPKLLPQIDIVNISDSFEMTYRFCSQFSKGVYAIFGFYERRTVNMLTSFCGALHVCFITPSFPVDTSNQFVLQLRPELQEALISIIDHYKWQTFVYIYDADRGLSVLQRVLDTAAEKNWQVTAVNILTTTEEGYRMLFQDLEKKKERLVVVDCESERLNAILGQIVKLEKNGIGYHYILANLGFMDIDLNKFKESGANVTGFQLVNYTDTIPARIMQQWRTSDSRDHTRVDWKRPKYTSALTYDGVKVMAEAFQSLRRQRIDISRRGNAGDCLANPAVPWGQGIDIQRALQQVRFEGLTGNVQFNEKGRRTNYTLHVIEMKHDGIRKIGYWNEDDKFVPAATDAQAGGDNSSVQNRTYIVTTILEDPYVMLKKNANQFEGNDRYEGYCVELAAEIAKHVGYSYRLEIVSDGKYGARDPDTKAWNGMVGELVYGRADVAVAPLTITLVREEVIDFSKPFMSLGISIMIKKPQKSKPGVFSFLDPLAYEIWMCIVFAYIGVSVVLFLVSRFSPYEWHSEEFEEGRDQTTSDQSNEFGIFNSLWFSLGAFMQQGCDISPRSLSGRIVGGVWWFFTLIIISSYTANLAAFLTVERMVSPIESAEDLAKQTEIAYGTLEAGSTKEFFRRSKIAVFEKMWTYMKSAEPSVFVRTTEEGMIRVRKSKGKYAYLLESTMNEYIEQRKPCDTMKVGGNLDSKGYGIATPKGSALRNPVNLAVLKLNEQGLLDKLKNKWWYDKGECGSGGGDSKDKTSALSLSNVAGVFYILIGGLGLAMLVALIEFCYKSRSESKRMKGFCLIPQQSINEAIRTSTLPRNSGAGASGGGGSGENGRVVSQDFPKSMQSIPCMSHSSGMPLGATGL", "test": "Activity at rat recombinant GluA1 receptor expressed in Xenopus oocytes assessed as effect on glutamate-induced response by two-electrode voltage clamp technique", "conditions": "Oocyte", "outline": "as §1"}}, "note": "Active and inactive are the calls of the source. The rule behind the calls is not given here.", "data": [{"smiles": "COc1ccc(OCC2c3cc(OC)c(OC)cc3CCN2C(=O)c2cccc(Cl)c2)cc1", "note": "(racemic)", "values": [{"measurement": "Activity", "setting": "[1]", "result": "inactive"}, {"measurement": "Activity", "setting": "[2]", "result": "Active"}, {"measurement": "Activity", "setting": "[3]", "result": 353, "unit": "%"}, {"measurement": "Activity", "setting": "[4]", "result": "inactive"}, {"measurement": "Activity", "setting": "[5]", "result": "inactive"}]}]}
